19 compounds from ChEMBL document CHEMBL3232802, “6-Amino-2,4,5-trimethylpyridin-3-ols: a new general synthetic route and antiangiogenic activity” (2014) can be followed below.

Assay [1] has as its system Chorioallantoic membrane. The assay can be described thus: Antiangiogenic activity in chicken chorioallantoic membrane assessed as inhibition of VEGF-induced blood vessel formation at 0.01 nmol […] measured after 3 days. In kind it is functional, cell membranes. Conditions: Gallus gallus.
The subject of assay [2] is A549. The assay can be described thus: Cytotoxicity against human A549 cells inoculated with chicken chorioallantoic membrane assessed as tumor inhibition at 0.01 pmol after 3 days. In kind it is functional. The essentials:
(§1)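 A549 cells (2 × 10⁶ cells/CAM) in Matrigel implanted on CAM, then compound at different concentrations; incubated three days at 37 °C, 55% humidity. Tumor mass grown on CAM isolated and weighed; mean ± S.E.M.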

Assay [3] relates to Chorioallantoic membrane. The assay is described as follows: Antiangiogenic activity in human A549 cells inoculated chicken chorioallantoic membrane assessed as inhibition of blood vessel formation at 0.01 pmol after 3 days. In kind it is functional, Gallus gallus. The method, boiled down: (§2)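 A549 lung cancer cells (2 × 10⁶ cells/CAM) in Matrigel inoculated onto CAM instead of VEGF, then compound at varied doses; three days at 37 °C, 55% humidity. Vessel branch points within tumor region counted double-blind by two observers; mean ± S.E.M.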

Assay [4] deals with Chorioallantoic membrane. The assay can be described thus: Antiangiogenic activity in chicken chorioallantoic membrane assessed as inhibition of VEGF-induced blood vessel formation treated 30 mins before VEGF addition measured after 3 days. The class given is functional. Conditions: Gallus gallus.
Assay [5] deals with A549. The assay is described as follows: Cytotoxicity against human A549 cells inoculated with chicken chorioallantoic membrane assessed as tumor inhibition at 1 pmol after 3 days. In kind it is functional. The essentials: as §1
In assay [6] the test system is Chorioallantoic membrane. The assay is described as follows: Antiangiogenic activity in human A549 cells inoculated chicken chorioallantoic membrane assessed as inhibition of blood vessel formation at 0.1 pmol after 3 days. The class given is functional, Gallus gallus. The method, boiled down:
as §2

In assay [7] the test system is A549. The assay can be described thus: Cytotoxicity against human A549 cells inoculated with chicken chorioallantoic membrane assessed as tumor inhibition at 0.1 pmol after 3 days. In kind it is functional. The essentials: as §1
The test system of assay [8] is A549. The assay can be described thus: Cytotoxicity against human A549 cells inoculated with chicken chorioallantoic membrane assessed as tumor inhibition after 3 days. In kind it is functional, cell-based. The essentials:
as §1

For assay [9], the system named is Chorioallantoic membrane. The assay can be described thus: Antiangiogenic activity in human A549 cells inoculated chicken chorioallantoic membrane assessed as inhibition of blood vessel formation at 1 pmol after 3 days. In kind it is functional, Gallus gallus. The method, boiled down:
as §2

Assay [10] deals with Chorioallantoic membrane. The assay is described as follows: Antiangiogenic activity in human A549 cells inoculated chicken chorioallantoic membrane assessed as inhibition of blood vessel formation after 3 days. Conditions: Gallus gallus. The class given is functional, cell-based. The method, boiled down: as §2

With `Cc1nc(NCc2ccccc2)c(C)c(C)c1O`, the inhibition in the assay on Chorioallantoic membrane [1] came out at 56.7%.

For `Cc1nc(N(c2ccccc2)c2ccccc2)c(C)c(C)c1O`, in the assay with Chorioallantoic membrane [1], the inhibition came out at 65.4%.

Turning to `CCCCCCNc1nc(C)c(O)c(C)c1C`, in the assay on Chorioallantoic membrane [1], the inhibition came out at 53.7%.

As for `Cc1nc(Nc2ccc(Br)cc2)c(C)c(C)c1O`, the inhibition with Chorioallantoic membrane [1] was found to be 61.7%.

As to `Cc1nc(Nc2ccccc2C(C)C)c(C)c(C)c1O`, the inhibition with Chorioallantoic membrane [1] amounted to 55.3%.

In the case of `Cc1nc(NCCCO)c(C)c(C)c1O`, the inhibition with Chorioallantoic membrane [1] is 46.3%.

For `CN(C)c1ccc(/C=C2\C(=O)Nc3ccccc32)cc1`, the “inhibition (INH)” value is listed as 16.2% in the assay on A549 [2]; 20.8% in the assay on Chorioallantoic membrane [3]; 26.8% in the assay on A549 [5]; 25.1% with Chorioallantoic membrane [6]; 23.4% with A549 [7]; 36.2% in the assay on Chorioallantoic membrane [9]. The ID50 in the assay with Chorioallantoic membrane [4] was determined as 10.5 pg. For the same compound, the inhibition result in the assay with Chorioallantoic membrane [4] was “Dose-dependent effect”; in the assay with Chorioallantoic membrane [1] it was 70.5%; in the assay with A549 [8], “Dose-dependent effect”; with Chorioallantoic membrane [10] it was “Dose-dependent effect”.

In the case of `Cc1nc(Nc2ccccc2)c(C)c(C)c1O`, the inhibition in the assay on Chorioallantoic membrane [1] stood at 69.4%.

Regarding `Cc1nc(N2CCCC2)c(C)c(C)c1O`, the inhibition with Chorioallantoic membrane [1] was 69.5%.

In the case of `Cc1nc(NCCCOc2nc(C)c(O)c(C)c2C)c(C)c(C)c1O`, in the assay with Chorioallantoic membrane [1], the inhibition is 67.3%.

Regarding `Cc1nc(N2CCOCC2)c(C)c(C)c1O`, in the assay with Chorioallantoic membrane [1], the inhibition was 59%.

For the compound `Cc1nc(N2CCN(C)CC2)c(C)c(C)c1O`, the inhibition in the assay on Chorioallantoic membrane [1] worked out at 24.7%.

In the case of `Cc1nc(-n2cccc2)c(C)c(C)c1O`, in the assay with Chorioallantoic membrane [1], the inhibition was 44%.

For `Cc1nc(N(C)c2ccccn2)c(C)c(C)c1O`, the inhibition in the assay with Chorioallantoic membrane [1] amounted to 42.2%.

In the case of `Cc1nc(Nc2ccc3c(c2)OCO3)c(C)c(C)c1O`, the inhibition in the assay on Chorioallantoic membrane [1] is 62.4%.

For the compound `Cc1nc(NC2CCCCC2)c(C)c(C)c1O`, the inhibition in the assay on Chorioallantoic membrane [1] was found to be 36.8%.

Turning to `Cc1nc(Nc2ccc([N+](=O)[O-])cc2)c(C)c(C)c1O`, the “inhibition (INH)” value came out at 25.3% with A549 [2]; 19.9% with Chorioallantoic membrane [3]; 50.1% with A549 [5]; 25.6% with Chorioallantoic membrane [6]; 44.4% with A549 [7]; 34.5% in the assay with Chorioallantoic membrane [9]. Besides, the ID50 with Chorioallantoic membrane [4] stood at 4.4 pg. The inhibition entry in the assay with Chorioallantoic membrane [4] was “Dose-dependent effect”; in the assay with Chorioallantoic membrane [1], 75%; with A549 [8], “Dose-dependent effect”; in the assay with Chorioallantoic membrane [10], “Dose-dependent effect”.

As to `Cc1nc(N)c(C)c(C)c1O`, the “inhibition (INH)” value with A549 [2] was determined as 20.5%; in the assay with Chorioallantoic membrane [3], 16.6%; in the assay with A549 [5] it was 27.4%; in the assay with Chorioallantoic membrane [6], 18%; with A549 [7], 25.2%; in the assay with Chorioallantoic membrane [9], 20.7%. In the assay with Chorioallantoic membrane [4], the ID50 worked out at 3.2 pg. Besides, the inhibition entry in the assay on Chorioallantoic membrane [4] is “Dose-dependent effect”; with Chorioallantoic membrane [1], 80.9%; with A549 [8] it was “Dose-dependent effect”; with Chorioallantoic membrane [10], “Dose-dependent effect”.

In the case of `CCCCCCCCCCCCCCCCNc1nc(C)c(O)c(C)c1C`, the inhibition with Chorioallantoic membrane [1] turned out to be 30.1%.
